KCNQ1 block: human KCNQ1 channel inhibition. CHO-K1 KCNQ1, FluxOR thallium flux fluorescence; stronger effect = higher value. 1.3% of 310,000 active. P51787. B-score at 10 µM;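 active = compounds whose thallium flux B-score, printed positive for inhibition, exceeds three library SD while starting fluorescence stays within three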;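 note: channel opened by potassium depolarization with thallium stimulus after 20 min compound exposure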
KCNK3 inh: human KCNK3 channel inhibition, primary screen; CHO-KCNK3 thallium flux, FluxOR fluorescence; stronger effect = lower value; B-score at 10 µM; 0.84% of 340,000 active; AID 602410;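 active = B-score under library mean minus 4 SD, starting fluorescence ratio at most library mean plus 5 SD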;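 note: more negative B-score means stronger inhibition of thallium flux through KCNK3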
KCNK9 inh: human KCNK9 channel inhibition | HEK293 KCNK9, FluxOR thallium flux fluorescence; stronger effect = lower value | B-score at 10 µM | Q9NPC2 | 1.2% of 310,000 active | AID 488922;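 active = ratio B-score over 3 SD below the library mean, with starting fluorescence within 5 SD of its mean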;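 note: negative B-score means less thallium flux so channel inhibition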
Kir21 block: blocks the mouse Kir2.1 inward-rectifier potassium channel. 0.85% of 310,000 active. P35561. B-score at 10 µM. HEK293-Kir2.1, FluxOR thallium flux fluorescence; stronger effect = lower value;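 active = fluorescence ratio B-score at or below minus 3 SD of library scores, with starting-brightness B-score within 2 SD, cut at about -4.2 in these data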;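 note: channel flux triggered by added potassium and thallium sulfate stimulus; B-score of peak minus minimum fluorescence over baseline after thallium stimulus; more negative B-score means stronger Kir2.1 block with less thallium influx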
KCNQ1 pot: potentiates or activates the human KCNQ1 potassium channel; CHO-K1 KCNQ1, thallium flux FluxOR fluorescence; stronger effect = higher value; B-score at 10 µM; 0.35% of 310,000 active;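 active = fluorescence ratio B-score, a plate-corrected score, at least three library SD, with initial intensity B-score within 5 SD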
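Test system: CHO-K1 cells stably expressing KCNQ1 / Medium: assay buffer / Also added: depolarizing K+/Tl+ stimulus, K2SO4 and Tl2SO4 each 12.5 mM in 5x stock / Incubation: 90 min dye loading and 20 min compound exposure, both at room temperature / Signal: thallium influx via FluxOR fluorescence, kinetic imaging / Evaluation: B score of baseline-normalized fluorescence ratio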
hERG rescue: compounds protecting human hERG from proarrhythmic drug block; Q12809; CHO-hERG, FluxOR thallium flux, dofetilide IC70 present; activation (rescue from dofetilide block), less the hit threshold, % at 10 µM; 0.51% of 310,000 active;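 active = activation above the mean of controls blocked by dofetilide plus 5 SD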;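 note: thallium influx through hERG after potassium depolarization seen as dye fluorescence rise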
Target sequence (Q12809 whole entry, looked up): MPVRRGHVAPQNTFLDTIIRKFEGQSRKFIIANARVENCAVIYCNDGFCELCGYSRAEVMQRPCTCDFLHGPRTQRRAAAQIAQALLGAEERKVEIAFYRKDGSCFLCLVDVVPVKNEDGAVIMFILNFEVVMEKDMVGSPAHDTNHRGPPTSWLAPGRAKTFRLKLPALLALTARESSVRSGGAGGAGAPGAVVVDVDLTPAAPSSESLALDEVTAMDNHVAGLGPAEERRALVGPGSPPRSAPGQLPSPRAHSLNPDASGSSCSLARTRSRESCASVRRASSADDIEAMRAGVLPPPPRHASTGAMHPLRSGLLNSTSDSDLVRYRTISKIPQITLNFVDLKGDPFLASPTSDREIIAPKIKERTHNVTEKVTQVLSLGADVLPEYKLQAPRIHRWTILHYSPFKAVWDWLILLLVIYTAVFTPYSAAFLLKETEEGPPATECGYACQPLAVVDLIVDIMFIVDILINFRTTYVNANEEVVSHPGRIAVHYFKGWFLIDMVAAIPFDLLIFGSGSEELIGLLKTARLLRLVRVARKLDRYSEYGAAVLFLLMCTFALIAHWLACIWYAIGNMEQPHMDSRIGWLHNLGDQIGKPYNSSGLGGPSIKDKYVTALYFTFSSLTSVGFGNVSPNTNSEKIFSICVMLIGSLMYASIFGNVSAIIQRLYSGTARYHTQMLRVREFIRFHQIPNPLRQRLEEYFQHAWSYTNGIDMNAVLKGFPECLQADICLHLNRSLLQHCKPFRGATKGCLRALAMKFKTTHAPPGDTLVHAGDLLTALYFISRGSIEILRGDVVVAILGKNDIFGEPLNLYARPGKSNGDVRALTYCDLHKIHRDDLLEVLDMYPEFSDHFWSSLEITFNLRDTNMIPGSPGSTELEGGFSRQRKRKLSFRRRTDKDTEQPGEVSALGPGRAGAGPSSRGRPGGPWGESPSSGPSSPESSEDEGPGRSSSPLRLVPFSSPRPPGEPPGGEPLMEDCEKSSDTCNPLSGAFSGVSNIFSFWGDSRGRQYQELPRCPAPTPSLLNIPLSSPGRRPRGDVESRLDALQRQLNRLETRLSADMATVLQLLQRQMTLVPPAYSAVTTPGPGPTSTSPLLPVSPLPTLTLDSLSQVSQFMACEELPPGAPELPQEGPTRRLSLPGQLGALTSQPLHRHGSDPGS
KCNK9 block conf: human KCNK9 inhibitor confirmation | shares compounds with KCNK9 inh | inhibition, % at 10 µM | 43% of 4,900 active | AID 492992 | HEK293 KCNK9 cells, FluxOR thallium flux fluorescence;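 active = thallium signal inhibited by more than 5 SD of the compound-free buffer control wells, on both duplicate plates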
Kir21 sel: tests whether KCNK9 modulators also affect mouse Kir2.1 | shares compounds with KCNK9 inh | Kir2.1 cells, FluxOR thallium flux fluorescence | inhibition, % at 10 µM | 4% of 4,900 active | AID 492993;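 active = thallium signal drop more than 5 SD beyond the mean of the no-compound control wells, seen in both duplicate plates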;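 note: signal is fluorescence rise after thallium addition divided by baseline fluorescence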
KCNK9 uninduced: second counter-screen for KCNK9 modulators: effect in non-induced cells; shares compounds with KCNK9 inh; non-induced KCNK9-HEK293, FluxOR thallium flux; inhibition, % at 10 µM; 40% of 4,900 active; AID 492997;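 active = thallium signal drop beyond 5 SD of the untreated control mean, on both duplicate plates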
Each line names hits and unclear results; the compound was inactive in the other large screens (follow-up assays come after a bar, where shown). In the library only some 3.8% were active in any assay of this set; here they are far more common.

CC(=O)Nc1ccc(S(=O)(=O)NC(C)C(=O)NCC(c2ccco2)N(C)C)cc1 (stereo not drawn)	none (no result: KCNQ1 block, KCNK9 inh, Kir21 block, KCNQ1 pot, hERG rescue)
S=C(Nc1ccccc1)Nc1ccc(OCc2ccccc2)cc1	none
NC(=O)c1ccccc1OCc1nnc(-c2ccccc2Br)o1	none
O=C1C(Cc2ccccc2)Nc2ncnc(N3CCCCC3)c2N1Cc1ccc(Cl)cc1 (stereo not drawn)	KCNK9 inh -17 | KCNK9 block conf 76% | Kir21 sel inactive | KCNK9 uninduced 34%
C=C(C(=O)c1ccccc1)C(CC(=O)c1ccccc1)c1ccccc1 (stereo not drawn)	KCNK9 inh -13 | KCNK9 block conf 45% | Kir21 sel inactive | KCNK9 uninduced 44%
CCc1nc(NC(=O)Cc2csc(C)n2)sc1C(=O)OC	none
O=C(CSc1nc(Cc2ccccc2)nc2ccccc12)c1ccc2c(c1)OCCO2	KCNK9 inh -14 | KCNK9 block conf 57% | Kir21 sel inactive | KCNK9 uninduced 34%
COc1ccc(CCNc2nc(N3CCOCC3)nc(N3CCOCC3)n2)cc1OC	none
COc1cc(S(=O)(=O)N2CCN(Cc3ccc4c(c3)OCO4)CC2)c(C)cc1C	none | KCNK9 block conf inactive | Kir21 sel inactive | KCNK9 uninduced inactive
O=C(Nc1ccc(F)cc1F)Nc1sccc1-c1nc2ccccc2s1	KCNK9 inh -11 | KCNK9 block conf 50% | Kir21 sel inactive | KCNK9 uninduced 26%
COc1ccc(C(c2nnnn2Cc2ccccc2)N2CCN(c3nc4ccccc4s3)CC2)cc1OC (stereo not drawn)	KCNK9 inh -8.7 | KCNK9 block conf inactive | Kir21 sel inactive | KCNK9 uninduced inactive
CN(CC(=O)Nc1ccccc1Cl)C(=O)c1ccc(N2C(=O)CCC2=O)cc1	none (no result: KCNQ1 block, KCNK9 inh, Kir21 block, KCNQ1 pot, hERG rescue)
Cc1cc(N2CCOCC2)nc(N2CCOCC2)n1	none
CCC(C)(C)n1nnnc1C(c1cccs1)N1CCc2ccccc21 (stereo not drawn)	KCNK9 inh -9.2 | KCNK9 block conf 51% | Kir21 sel inactive | KCNK9 uninduced 36%
Cc1cccc(C)c1NC(=O)C(C)c1ccc(-c2ccccc2)c(F)c1 (stereo not drawn)	KCNK9 inh -10 | KCNK9 block conf 47% | Kir21 sel inactive | KCNK9 uninduced 46%
Cc1ccc(C(=O)NCCOc2ccc(Cl)cc2)cc1	none
Cc1ccc(CSCCNC(=O)CSCc2ccc([N+](=O)[O-])cc2)cc1	none | KCNK9 block conf inactive | Kir21 sel inactive | KCNK9 uninduced inactive
COc1ccc(Cl)cc1NC(=O)CSc1nc(N2CCCCC2)nc(N2CCCCC2)n1	KCNK9 inh -11 | KCNK9 block conf 36% | Kir21 sel inactive | KCNK9 uninduced 26%
O=C(Nc1cccc(Cl)c1)N(CCN1CCOCC1)Cc1cccc(Cl)c1	KCNQ1 block 6, KCNK3 inh -11, KCNK9 inh -12 | KCNK9 block conf 54% | Kir21 sel inactive | KCNK9 uninduced 34%
CCN(CC)CCOc1ccc(C=NNc2nc3c([nH]2)c(=O)n(C)c(=O)n3C)cc1	none (no result: KCNQ1 block, KCNK9 inh, Kir21 block, KCNQ1 pot, hERG rescue)
CC(C)n1ncc2c(C(=O)NCCOc3ccccc3F)cc(C3CC3)nc21	none (no result: KCNQ1 block, KCNK9 inh, Kir21 block, KCNQ1 pot, hERG rescue)
COc1ccc(Br)cc1CNC(=O)C1CCCN(S(=O)(=O)N2CC(C)CC(C)C2)C1 (stereo not drawn)	KCNK9 inh -8.5 | KCNK9 block conf inactive | Kir21 sel inactive | KCNK9 uninduced inactive
O=C(Cn1c(=O)oc2cc(S(=O)(=O)N3CCCCCC3)ccc21)NC1CCCCC1	none
O=c1c2ccccc2n(CC(O)CN2CCOCC2)c2ccccc12 (stereo not drawn)	KCNK9 inh -14 | KCNK9 block conf 33% | Kir21 sel inactive | KCNK9 uninduced inactive
O=C1Nc2ccc(Cl)cc2C(C#CC2CC2)(C(F)(F)F)O1 (stereo not drawn)	KCNK9 inh -8.2 | KCNK9 block conf 48% | Kir21 sel inactive | KCNK9 uninduced 46%
NS(=O)(=O)c1cccc(NC(=O)c2cccs2)c1	none
C/C=C/C(O)c1ccc2ccccc2c1 (stereo not drawn)	none (no result: KCNK3 inh)
Cn1c(CCCOc2ccc(Cl)cc2Cl)nnc1SCC(=O)Nc1cccc(F)c1	none
Oc1c(Br)cc(Br)cc1CNc1cccc2cccnc12	none
CC1CCCCC12NC(=O)N(CC(=O)NCCc1ccccc1)C2=O (stereo not drawn)	none (no result: KCNQ1 block, KCNK9 inh, Kir21 block, KCNQ1 pot, hERG rescue)
Cc1cc(NC(=O)Cn2nc(-c3cccs3)ccc2=O)cc(C)c1Br	KCNK9 inh -8.3 | KCNK9 block conf 36% | Kir21 sel inactive | KCNK9 uninduced 26%
COc1cccc(CNC(=O)CCS(=O)(=O)c2ccc3c(c2)oc(=O)n3C)c1	none
COc1ccc(S(=O)(=O)N(CC(=O)NCc2ccco2)c2ccc(C)cc2)cc1OC	none
Cc1ccc(C)c(OCC(=O)Nc2ccc(C(=O)O)cc2NC(=O)COc2cc(C)ccc2C)c1	none | KCNK9 block conf inactive | Kir21 sel inactive | KCNK9 uninduced inactive
O=C(Nc1ccncc1)c1ccc(Cl)c(S(=O)(=O)N2CCCCC2)c1	none
Cc1ccc(C)n1-c1nn(S(=O)(=O)c2ccccc2)c2cccc(F)c12	KCNK9 inh -15 | KCNK9 block conf 58% | Kir21 sel inactive | KCNK9 uninduced 42%
COc1cccc(Nc2nc(-c3cccs3)nc3ccccc23)c1	none
c1ccc(OCCN2CCN(Cc3nc(-c4ccc5c(c4)OCO5)no3)CC2)cc1	none | KCNK9 block conf inactive | Kir21 sel inactive | KCNK9 uninduced inactive
CCN(C(=O)CSc1nc2cc(C(F)(F)F)ccc2n1Cc1ccccc1)C1CCS(=O)(=O)C1 (stereo not drawn)	KCNK9 inh -10 | KCNK9 block conf 61% | Kir21 sel inactive | KCNK9 uninduced 52%
N#Cc1nc(-c2ccc(Cl)cc2)oc1N1CCCCC1	KCNK9 inh -8.3 | KCNK9 block conf inactive | Kir21 sel inactive | KCNK9 uninduced 30%
COc1ccc(C(=O)/C(=C/O)N=Nc2ccc(F)cc2)cc1	KCNK9 inh -12 | KCNK9 block conf inactive | Kir21 sel inactive | KCNK9 uninduced inactive
COc1cc(C(=O)OCC(=O)N2CCC(Cc3ccccc3)CC2)cc(OC)c1OC	none | KCNK9 block conf inactive | Kir21 sel inactive | KCNK9 uninduced inactive
COc1ccc(-c2csc(N(Cc3ccco3)C(=O)c3cccs3)n2)cc1	KCNK9 inh -9.37 | KCNK9 block conf 50.0% | Kir21 sel inactive | KCNK9 uninduced 39.5%
